# Source: ChEMBL document CHEMBL4229559, “Synthesis toward Bivalent Ligands for the Dopamine D2 and Metabotropic Glutamate 5 Receptors” (J Med Chem, 2018)
# Experiments:
# [1] = molecular target: T1, D(2) dopamine receptor (Homo sapiens, UniProt P14416); assay: Displacement of [3H]-Raclopride from recombinant human dopamine D2 receptor expressed in HEK293T cell membranes after 1 hr by liquid scintillation counting
# Method in brief: (§1)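 Membranes (20 µg) from HEK293T cells stably expressing D2R, or D2R with mGluR5. Incubated with 2.0 nM [3H]raclopride and unlabeled ligand (0.1 nM-10 µM) for 1 h at 37 °C in 50 mM Tris-HCl pH 7.4 containing NaCl, KCl, MgCl2, CaCl2 and EDTA. Nonspecific binding defined with 1 µM haloperidol. Counted by scintillation; Ki by Cheng-Prusoff; three independent assays.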
# [2] = molecular target: T1, D(2) dopamine receptor; assay: Displacement of [3H]-Raclopride from recombinant human dopamine D2 receptor expressed in HEK293T cell membranes co-expressing mGluR5a (unknown origin) after 1 hr by liquid scintillation counting; method in brief: as §1
# [3] = molecular target: T2, Metabotropic glutamate receptor 5 (Homo sapiens, UniProt P41594); assay: Antagonist activity at mGluR5 (unknown origin) expressed in HEK293T cells assessed as inhibition of L-Glu-induced MAPK phosphorylation preincubated for 30 mins followed by agonist stimulation for 10 mins by Western blot analysis; type: functional, cell-based
# T2 sequence (P41594 whole entry): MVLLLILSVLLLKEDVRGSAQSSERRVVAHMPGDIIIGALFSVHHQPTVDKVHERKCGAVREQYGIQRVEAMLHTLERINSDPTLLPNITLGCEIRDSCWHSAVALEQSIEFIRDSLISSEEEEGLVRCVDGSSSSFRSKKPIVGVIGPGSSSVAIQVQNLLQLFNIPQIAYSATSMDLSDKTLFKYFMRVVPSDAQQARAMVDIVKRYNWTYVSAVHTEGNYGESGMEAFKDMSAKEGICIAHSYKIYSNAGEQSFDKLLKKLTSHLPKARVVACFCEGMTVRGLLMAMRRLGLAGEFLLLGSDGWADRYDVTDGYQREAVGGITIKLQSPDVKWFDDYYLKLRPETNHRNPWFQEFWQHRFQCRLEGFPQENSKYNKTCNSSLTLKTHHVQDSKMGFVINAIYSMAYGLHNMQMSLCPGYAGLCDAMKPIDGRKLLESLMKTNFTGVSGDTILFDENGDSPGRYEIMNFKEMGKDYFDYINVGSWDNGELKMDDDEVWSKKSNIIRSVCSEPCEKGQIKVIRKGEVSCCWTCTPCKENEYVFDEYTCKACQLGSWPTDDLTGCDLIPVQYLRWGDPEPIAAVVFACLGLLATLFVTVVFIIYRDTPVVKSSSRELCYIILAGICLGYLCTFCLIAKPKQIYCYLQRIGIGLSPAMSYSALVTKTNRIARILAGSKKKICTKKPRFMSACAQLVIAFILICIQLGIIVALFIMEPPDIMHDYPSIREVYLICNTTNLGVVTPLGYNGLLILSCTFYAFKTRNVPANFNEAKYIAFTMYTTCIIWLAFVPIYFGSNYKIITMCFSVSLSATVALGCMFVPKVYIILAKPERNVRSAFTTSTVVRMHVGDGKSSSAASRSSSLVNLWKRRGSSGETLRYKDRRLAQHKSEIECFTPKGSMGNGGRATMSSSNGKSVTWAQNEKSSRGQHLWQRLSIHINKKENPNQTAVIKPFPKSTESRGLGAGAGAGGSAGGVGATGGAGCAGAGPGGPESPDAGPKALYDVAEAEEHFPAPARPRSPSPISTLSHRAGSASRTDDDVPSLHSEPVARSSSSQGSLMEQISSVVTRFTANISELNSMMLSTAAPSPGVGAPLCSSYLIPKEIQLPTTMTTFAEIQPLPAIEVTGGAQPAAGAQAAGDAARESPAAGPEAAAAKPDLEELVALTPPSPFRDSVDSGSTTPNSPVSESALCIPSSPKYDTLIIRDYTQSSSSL
# Method in brief: (§2)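 Cells stably expressing mGluR5 alone or with D2R, seeded at 400,000 per well, serum-starved overnight at about 70% confluence. Ligand pretreatment at 1 nM-10 µM for 30 min at 37 °C, then 10 µM L-glutamate for 7-10 min. RIPA lysates run on western blot; phospho-p44/42 MAPK signal normalized to total p44/42 MAPK. Mean ± SEM of three independent experiments.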
# [4] = molecular target: T1, D(2) dopamine receptor; assay: Agonist activity at human dopamine D2 receptor expressed in HEK293T cells assessed as reduction in forskolin-induced cAMP accumulation preincubated for 15 mins followed by forskolin addition by GloSensor-based assay; type: functional, cell-based
# [5] = molecular target: T3, D(2) dopamine receptor/Metabotropic glutamate receptor 5 (Homo sapiens, UniProt P14416+P41594); assay: Agonist activity at human dopamine D2 receptor /mGluR5a (unknown origin) expressed in HEK293T cells assessed as reduction in forskolin-induced cAMP accumulation preincubated for 15 mins followed by forskolin addition by GloSensor-based assay; type: functional, cell-based
# T3 sequence (P14416 whole entry): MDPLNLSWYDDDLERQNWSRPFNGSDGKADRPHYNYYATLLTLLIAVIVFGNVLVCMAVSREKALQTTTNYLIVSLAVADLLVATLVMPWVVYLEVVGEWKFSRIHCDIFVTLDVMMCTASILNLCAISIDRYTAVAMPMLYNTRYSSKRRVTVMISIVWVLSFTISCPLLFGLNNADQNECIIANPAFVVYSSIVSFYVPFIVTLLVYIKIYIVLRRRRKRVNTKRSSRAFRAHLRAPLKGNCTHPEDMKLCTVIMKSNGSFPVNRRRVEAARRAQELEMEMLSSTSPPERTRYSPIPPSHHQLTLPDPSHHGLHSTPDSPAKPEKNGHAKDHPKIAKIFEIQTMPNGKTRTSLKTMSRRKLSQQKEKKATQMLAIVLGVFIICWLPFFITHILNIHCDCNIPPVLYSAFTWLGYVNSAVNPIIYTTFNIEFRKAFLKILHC
# T3 sequence (P41594 whole entry): as the sequence (P41594 whole entry) above
# [6] = molecular target: T2, Metabotropic glutamate receptor 5; assay: Displacement of [3H]MPEP from recombinant mGluR5 (unknown origin) expressed in HEK293T cell membranes after 1 hr by liquid scintillation counting
# Method in brief: (§3)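 Membranes (20 µg) from cells stably expressing mGluR5, with or without D2R. Incubated with 3.0 nM [3H]MPEP and unlabeled ligand (0.1 nM-100 µM) in 50 mM Tris-HCl/2 mM MgCl2, pH 7.4, for 1 h at 25 °C. Nonspecific binding defined with 10 µM MPEP. Filtration and scintillation counting; Ki via Cheng-Prusoff; three independent assays in duplicate.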
# [7] = molecular target: T2, Metabotropic glutamate receptor 5; assay: Displacement of [3H]MPEP from recombinant mGluR5a (unknown origin) expressed in HEK293T cell membranes co-expressing human dopamine D2 receptor after 1 hr by liquid scintillation counting; method in brief: as §3
# [8] = molecular target: T3, D(2) dopamine receptor/Metabotropic glutamate receptor 5; assay: Antagonist activity at human dopamine D2 receptor /mGluR5a (unknown origin) expressed in HEK293T cells assessed as inhibition of L-Glu-induced MAPK phosphorylation preincubated for 30 mins followed by agonist stimulation for 10 mins by Western blot analysis; type: cell-based; method in brief: as §2
# T1 sequence (P14416 whole entry): as the sequence (P14416 whole entry) above
Ki [1] [nM],Ki [2] [nM],IC50 [3] [nM],EC50 [4],EC50 [5],Ki [6] [nM],Ki [7] [nM],IC50 [8] [nM],EC50 ([4]; read-out: EC50) [nM],EC50 ([5]; read-out: EC50) [nM],SMILES
352,186,900,–,–,–,–,–,–,–,COc1cc(CN2CCN(c3ccccc3OC)CC2)ccc1OCc1cn(CCOCCOCCOCCOCCOCCNC(=O)COc2cccc(C#Cc3csc(C)n3)c2)nn1
77,69,–,Not Active,Not Active,–,–,–,–,–,C#CCOc1ccc(CN2CCN(c3ccccc3OC)CC2)cc1OC
132,45,110,–,–,1000,1300,1800,–,–,COc1cc(CN2CCN(c3ccccc3OC)CC2)ccc1OCc1cn(CCCCCCCCN(C)CCCCCNC(=O)COc2cncc(C#Cc3csc(C)n3)c2)nn1
17,19,–,–,–,–,–,–,3,6.5,C#CCCC(=O)Nc1ccc(CCN(CCC)C2CCc3c(O)cccc3C2)cc1 (stereo unspecified)
147,94,240,–,–,–,–,–,–,–,COc1cc(CN2CCN(c3ccccc3OC)CC2)ccc1OCc1cn(CCCCCCCCN(C)CCCCCNC(=O)COc2cccc(C#Cc3csc(C)n3)c2)nn1
–,–,2600,–,–,5800,5700,4500,–,–,Cc1nc(C#Cc2cncc(OCC(=O)NCCCCCN(C)CCCCCCCCN=[N+]=[N-])c2)cs1
79,171,320,–,–,–,–,–,5.5,32,CCCN(CCc1ccc(NC(=O)CCc2cn(CCCCCCCCCCN(C)CCCCCNC(=O)COc3cncc(C#Cc4csc(C)n4)c3)nn2)cc1)C1CCc2c(O)cccc2C1 (stereo unspecified)
303,115,450,–,–,–,–,–,–,–,COc1cc(CN2CCN(c3ccccc3OC)CC2)ccc1OCc1cn(CCCCCCCCCCN(C)CCCCCNC(=O)COc2cncc(C#Cc3csc(C)n3)c2)nn1
295,142,1600,–,–,–,–,–,7.6,20,CCCN(CCc1ccc(NC(=O)CCc2cn(CCCCCCNC(=O)COc3cncc(C#Cc4csc(C)n4)c3)nn2)cc1)C1CCc2c(O)cccc2C1 (stereo unspecified)
398,252,310,–,–,–,–,–,–,–,COc1cc(CN2CCN(c3ccccc3OC)CC2)ccc1OCc1cn(CCCCCCCCCCN(C)CCCCCNC(=O)COc2cccc(C#Cc3csc(C)n3)c2)nn1
438,251,1200,–,–,–,–,–,–,–,COc1cc(CN2CCN(c3ccccc3OC)CC2)ccc1OCc1cn(CCOCCOCCOCCNC(=O)COc2cccc(C#Cc3csc(C)n3)c2)nn1
50,13,170,–,–,2300,1100,620,3.3,1.5,CCCN(CCc1ccc(NC(=O)CCc2cn(CCCCCCCCN(C)CCCCCNC(=O)COc3cncc(C#Cc4csc(C)n4)c3)nn2)cc1)C1CCc2c(O)cccc2C1 (stereo unspecified)
